IC50, inhibition in vivo and LD50 data for eight molecules are collected here from ChEMBL document CHEMBL2401724, “Synthesis and structure--activity relationships of N²-alkylated quaternary β-carbolines as novel antitumor agents” (Eur J Med Chem, 2013).

The nature of data set [1]: Cytotoxicity against human ECA109 cells by MTT assay. Format: functional, cell-based. The settings on record: ECa-109. In short, it runs like this:
(§1)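 Cell lines were cultured in 96-well microtitre plates at 37 °C in humidified 5% CO₂. Compounds were dissolved in DMSO, at ≤2% (v/v) final in the growth medium. Viability was read by MTT staining, expressed relative to untreated cells.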
A general note: Tetrazolium dyes change colour on reduction, which living cells bring about.

In a further data set the test system is 769-P. The experiment in a line: Cytotoxicity against human 769-P cells by MTT assay. Type of data set: functional, cell-based. In short, it runs like this:
as §1

The subject of the next data set is CWR22R. The experiment in a line: Cytotoxicity against human 22Rv1 cells by MTT assay. Format: functional, cell-based. In short, it runs like this:
as §1

The next data set has as its system A-375. The experiment in a line: Cytotoxicity against human A375 cells by MTT assay. Format: functional, cell-based. In short, it runs like this:
as §1

The next data set has as its system HepG2. Briefly: Cytotoxicity against human HepG2 cells by MTT assay. Type of data set: functional, cell-based. In short, it runs like this: as §1
For a further data set, the system named is HT-29. Briefly: Cytotoxicity against human HT-29 cells by MTT assay. Format: functional, cell-based. In short, it runs like this:
as §1

Data set [2] in a line: Antitumor activity against mouse Sarcoma 180 cells allografted in mouse assessed as tumor growth inhibition at 2.5 mg/kg, ip qd administered for 7 days measured after 21 days relative to control. Type of data set: functional. The settings on record: Sarcoma-180, ip, route intraperitoneal, read-out: TGI. In short, it runs like this: (§2)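 Tumour cells (S180 sarcoma or Lewis lung) were first grown in mice for 7 days, then harvested. Viable cells (2 × 10⁶/mouse) were injected s.c. into the armpit. Groups of 10 female mice received the compound i.p. once daily for 7 consecutive days, starting 24 h after inoculation. Cyclophosphamide 30 mg/kg served as positive control and vehicle as negative control. Body weights were taken every 3 days. Mice were killed on day 21 post-inoculation, and tumours were excised and weighed to calculate the inhibition rate versus control.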

Data set [3] can be described thus: Cytotoxicity against mouse LLC cells by MTT assay. Format: functional, cell-based. The note with it: Lewis lung carcinoma. In short, it runs like this: as §1
The test system of the next data set is SK-OV-3. Briefly: Cytotoxicity against human SKOV3 cells by MTT assay. Format: functional, cell-based. In short, it runs like this:
as §1

The next data set deals with MCF7. Briefly: Cytotoxicity against human MCF7 cells by MTT assay. Format: functional, cell-based. In short, it runs like this: as §1
The nature of data set [4]: Acute toxicity in ip dosed C57BL/6 mouse after 14 days. Type of data set: organism-based. The settings on record: in vivo. In short, it runs like this: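 C57BL/6 mice (9–12 weeks, 18–22 g), single i.p. dose; watched continuously for 2 h, intermittently over 24 h, then occasionally to day 14 for behaviour, deaths and delayed effects. Survivors killed at day 14; heart, liver, kidneys inspected macroscopically, early deaths also examined. LD50 derived graphically.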

A further data set deals with BGC-823. Briefly: Cytotoxicity against human BGC823 cells by MTT assay. Type of data set: functional, cell-based. In short, it runs like this: as §1
Data set [5] in a line: Antitumor activity against mouse Sarcoma 180 cells allografted in mouse assessed as tumor growth inhibition at 0.5 mg/kg, ip qd administered for 7 days measured after 21 days relative to control. Type of data set: functional. The settings on record: Sarcoma-180, ip, route intraperitoneal, read-out: TGI. In short, it runs like this:
as §2

Data set [6] concerns Lewis lung carcinoma cell line. Briefly: Antitumor activity against mouse LLC cells allografted in mouse assessed as tumor growth inhibition at 0.5 mg/kg, ip qd administered for 7 days measured after 21 days relative to control. Format: functional. The note with it: route intraperitoneal, read-out: TGI. In short, it runs like this: as §2
The next data set concerns LoVo. Briefly: Cytotoxicity against human LoVo cells. Type of data set: functional, cell-based.
Data set [7] is described as follows: Antitumor activity against mouse Sarcoma 180 cells allografted in mouse assessed as tumor growth inhibition at 4 mg/kg, ip qd administered for 7 days measured after 21 days relative to control. The settings on record: Sarcoma-180, ip, route intraperitoneal, read-out: TGI. Format: functional. In short, it runs like this:
as §2

The subject of data set [8] is Lewis lung carcinoma cell line. Briefly: Antitumor activity against mouse LLC cells allografted in mouse assessed as tumor growth inhibition at 4 mg/kg, ip qd administered for 7 days measured after 21 days relative to control. Type of data set: functional. The note with it: route intraperitoneal, read-out: TGI. In short, it runs like this:
as §2

Data set [9] in a line: Antitumor activity against mouse Sarcoma 180 cells allografted in mouse assessed as tumor growth inhibition at 1.75 mg/kg, ip qd administered for 7 days measured after 21 days relative to control. Type of data set: functional. The note with it: Sarcoma-180, ip, route intraperitoneal, read-out: TGI. In short, it runs like this: as §2
Data set [10] deals with Lewis lung carcinoma cell line. The experiment in a line: Antitumor activity against mouse LLC cells allografted in mouse assessed as tumor growth inhibition at 1.75 mg/kg, ip qd administered for 7 days measured after 21 days relative to control. Format: functional. The note with it: route intraperitoneal, read-out: TGI. In short, it runs like this: as §2
Data set [11] can be described thus: Antitumor activity against mouse Sarcoma 180 cells allografted in mouse assessed as tumor growth inhibition at 6 mg/kg, ip qd administered for 7 days measured after 21 days relative to control. Format: functional. The settings on record: Sarcoma-180, ip, route intraperitoneal, read-out: TGI. In short, it runs like this: as §2
In data set [12] the test system is Lewis lung carcinoma cell line. The experiment in a line: Antitumor activity against mouse LLC cells allografted in mouse assessed as tumor growth inhibition at 30 mg/kg, ip qd administered for 7 days measured after 21 days relative to control. The settings on record: read-out: TGI.
Data set [13] is described as follows: Antitumor activity against mouse Sarcoma 180 cells allografted in mouse assessed as tumor growth inhibition at 30 mg/kg, ip qd administered for 7 days measured after 21 days relative to control. The settings on record: Sarcoma-180, ip, read-out: TGI.
The test system of data set [14] is Lewis lung carcinoma cell line. Briefly: Antitumor activity against mouse LLC cells allografted in mouse assessed as tumor growth inhibition at 1.25 mg/kg, ip qd administered for 7 days measured after 21 days relative to control. Format: functional. The settings on record: route intraperitoneal, read-out: TGI. In short, it runs like this: as §2
Data set [15] is described as follows: Antitumor activity against mouse Sarcoma 180 cells allografted in mouse assessed as tumor growth inhibition at 1.25 mg/kg, ip qd administered for 7 days measured after 21 days relative to control. Format: functional. The settings on record: Sarcoma-180, ip, route intraperitoneal, read-out: TGI. In short, it runs like this: as §2

The term IC50 denotes the concentration that gives 50% inhibition. A higher IC50 goes with weaker potency in that assay. The LD50 is the dose expected to kill half of the subjects tested.

Bounds are passed on as bounds.

`Fc1ccc(C[n+]2ccc3c4ccccc4n(CCCc4ccccc4)c3c2)cc1.[Cl-]`: the IC50 in [1] was found to be 5.3 µM; with 769-P it was 14.3 µM; with CWR22R, 4.3 µM; in the data set on A-375, 10.4 µM; with HepG2 it was 10.4 µM; in the data set with HT-29 it was 9.1 µM. The IC50 was 8.1 µM in [3], 12.2 µM in the data set with SK-OV-3, 9.7 µM in the data set on MCF7 and 8.1 µM in the data set on BGC-823. The inhibition in vivo at 2.5 mg/kg in [2] was 51.5%. Also, the LD50 at 336 h in data set [4] was 12.5 mg/kg.

As for `Cc1c2c(cc[n+]1Cc1ccccc1)c1ccccc1n2CCCc1ccccc1.[Br-]`, the IC50 in data set [1] was found to be 6.8 µM; with 769-P it was 5.3 µM; in the data set with CWR22R it was 1.8 µM; in the data set with A-375 it was 8.5 µM; in the data set on HepG2, 5.8 µM; in the data set with HT-29 it was 14.6 µM. In addition, the IC50 was < 2 µM in data set [3], 7.6 µM with SK-OV-3, 7 µM in the data set on MCF7 and 6.9 µM in the data set on BGC-823. The values for the inhibition in vivo at 0.5 mg/kg in data set [5] and in data set [6] were 51% and 33.1%, respectively. The same molecule displayed an LD50 at 336 h in data set [4] of 2.5 mg/kg.

As to `c1ccc(Cn2c3ccccc3c3cc[n+](Cc4ccccc4)cc32)cc1`, the IC50 came out at 20 µM with LoVo; 32.7 µM in data set [1]; 8.7 µM with 769-P; 5.7 µM in the data set with CWR22R; 7.8 µM in the data set on A-375; 34.6 µM with HepG2. Further, the IC50 with HT-29 was 42.5 µM; in data set [3], < 2 µM; in the data set on SK-OV-3, 16.9 µM; with MCF7, 18.7 µM; in the data set on BGC-823 it was 38.7 µM. Further, the inhibition in vivo at 4 mg/kg in data set [7] is 45.9%; in data set [8], 48.5%.

For the molecule `[Br-].c1ccc(CCCn2c3ccccc3c3cc[n+](Cc4ccccc4)cc32)cc1`, the IC50 in data set [1] was determined as 11.7 µM; in the data set on 769-P, 4.9 µM; with CWR22R, 3.2 µM; in the data set with A-375, 8.7 µM; in the data set with HepG2, 7.9 µM; in the data set with HT-29, 7.6 µM. For the same molecule, the IC50 is 3.9 µM in data set [3], 4.4 µM in the data set with SK-OV-3, 14.4 µM in the data set with MCF7 and 8.5 µM in the data set on BGC-823. In [4], this molecule returned an LD50 at 336 h of 8.9 mg/kg. Besides, the inhibition in vivo at 1.75 mg/kg in data set [9] amounted to 62.1%; in data set [10] it was 59.2%.

Consider `Clc1cccc(C[n+]2ccc3c4ccccc4n(CCCc4ccccc4)c3c2)c1.[Br-]`, for which the IC50 in data set [1] was 7.9 µM; in the data set with 769-P, 21.9 µM; with CWR22R, 9.7 µM; in the data set with A-375, 24.6 µM; with HepG2, 19 µM; with HT-29, 16.5 µM. Besides, the IC50 in [3] turned out to be 6.5 µM; in the data set on SK-OV-3, 13.8 µM; in the data set with MCF7 it was 14.3 µM; in the data set on BGC-823 it was 9.8 µM. In addition, the inhibition in vivo at 6 mg/kg in [11] was found to be 43.5%. In addition, the LD50 at 336 h in data set [4] was 30 mg/kg.

As for `O=P1(N(CCCl)CCCl)NCCCO1` (centres undefined) [CYCLOPHOSPHAMIDE ANHYDROUS], the inhibition in vivo at 30 mg/kg in [12] was determined as 87.3%; in data set [13], 85.6%.

In the case of `COc1ccc(Cn2c3ccccc3c3cc[n+](Cc4ccccc4)cc32)cc1.[Br-]`, the IC50 in [1] was 54.3 µM; with 769-P, 7.6 µM; in the data set with CWR22R, 4.8 µM; in the data set on A-375, 9.5 µM; in the data set with HepG2 it was 15.9 µM; in the data set with HT-29, 19.2 µM. Besides, the IC50 is 4.2 µM in data set [3], 19.9 µM in the data set with SK-OV-3, 18.7 µM in the data set on MCF7 and 17.8 µM in the data set with BGC-823. Moreover, in [4], the LD50 at 336 h is 19.5 mg/kg.

For `COc1ccc(-c2c3c(cc[n+]2Cc2ccccc2)c2ccccc2n3CCCc2ccccc2)cc1.[Br-]`, the IC50 was 12.3 µM in [1]; < 2 µM in the data set on 769-P; 1.8 µM in the data set on CWR22R; < 2 µM in the data set on A-375; 3.3 µM in the data set with HepG2; 2.4 µM with HT-29. Besides, the IC50 was < 2 µM in data set [3], 5.2 µM with SK-OV-3, 2.2 µM with MCF7 and 3.2 µM in the data set with BGC-823. Besides, the inhibition in vivo at 1.25 mg/kg in data set [14] was 23.9%; in data set [15], 41.4%. For the same molecule, the LD50 at 336 h in data set [4] was determined as 6.25 mg/kg.
